Compound activity (PubChem BioAssay)
FGF22 binding: FGF22 (human) thermal shift binding; Q9HCT0; recombinant FGF22 thermal shift, SYPRO orange fluorescence; percent of sucrose octasulfate shift, DMSO zero; activity (Tm shift, normalised), % at 9.99 µM; actives 1.5% (n = 340,000); AID 651658;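 active = mean Tm shift, scaled 0 neutral to 100 positive control, at about 1.3% or above, every replicate too, limit read from the data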
ERAP1 inh: ERAP1 (human) enzyme inhibition. recombinant ERAP1, Leu-AMC fluorescence, 60 min. inhibition, % at 10.7 µM. actives 0.15% (n = 340,000);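 active = mean replicate inhibition of at least 30%, or all replicates individually reaching that 30% level; inactive = mean below 30% and not every replicate reaching it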;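 note: 0% = neutral control wells and 100% = L-leucinethiol positive control wells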
ERp5 block: blocks human ERp5 reductase activity on insulin. Q15084. ERp5 insulin aggregation, absorbance 650 nm, 90 min. inhibition, % at 9.99 µM. actives 0.05% (n = 350,000);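 active = mean replicate inhibition above about 25%, with every replicate also reaching it, limit read from the data, passing the limit was not always enough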
S100A4 MyoIIA: S100A4-myosin IIA interaction inhibition; AID 652163; actives 0.14% (n = 360,000); P26447; inhibition, % at 10.7 µM; S100A4/TAMRA-MyoIIA peptide fluorescence polarization;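 active = mean inhibition of at least 70% across replicates, with every replicate also reaching that level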
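Test system: S100A4 monomer protein. Medium: HEPES buffer with Ca2+, pH 7.2. Reagent: fluorescent myosin IIA peptide, 5 nM. Compound dosing: single-point compound testing. Timing: 5 min between mix addition and reading. Benchmarks: DMSO neutral and TFP positive wells.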
PDI turbidity: PDI (human) enzyme inhibition; P07237; PDI insulin aggregation turbidity, A650, 90 min; inhibition, % at 10 µM; actives 0.052% (n = 350,000); AID 588391;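 active = mean inhibition across replicates of 30% or more, whatever share of single replicates reach that level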
Active calls of the source: *. The entries come from a sample that favours hits as a whole.

How did CCOP(=O)(OCC)C(NC(=O)Nc1c(C)cc(C)cc1C)c1ccccc1 (configuration not stated) do in these assays?
FGF22 binding: 43.0*; ERAP1 inh: 3.4; ERp5 block: 2.5; S100A4 MyoIIA: -0.6; PDI turbidity: 3.9

Results for CCOn1c(=O)c(-c2cccc([N+](=O)[O-])c2)[n+]([O-])c2ccccc21 ?
FGF22 binding: 43.8*; ERAP1 inh: -3.3; ERp5 block: -1.5; S100A4 MyoIIA: -2.9; PDI turbidity: 4.3

Results for CCCn1c(O)c(C=Nc2ccccc2)sc1=S ?
FGF22 binding: 0.2; ERAP1 inh: -0.7; ERp5 block: 1.4; S100A4 MyoIIA: 2.8; PDI turbidity: 24.1

Results for COc1ccc2c3c([nH]c2c1)[C@@H](CO)N(Cc1ccc(Cl)cc1)CC31CN(Cc2nccs2)C1 ?
FGF22 binding: 0.1; S100A4 MyoIIA: 6.4

How did O=C(CCCN1C(=O)/C(=C/c2ccccc2)SC1=S)Nc1ccccc1O do in these assays?
FGF22 binding: 0.2; ERAP1 inh: 1.6; ERp5 block: 3.0; S100A4 MyoIIA: 11.2; PDI turbidity: -4.5

What do the screens show for `Cc1ccccc1OCc1nnc(SCc2cc(=O)[nH]c3ccccc23)o1`?
PDI turbidity: 12.2

What do the screens show for `CN(C)C(CNC(=O)c1ccc(S(=O)(=O)N(C)C)cc1)Cc1ccccc1` (configuration not stated)?
FGF22 binding: 43.3*; ERAP1 inh: 0.0; ERp5 block: -4.9; S100A4 MyoIIA: -6.6; PDI turbidity: -1.1

What do the screens show for `O=C(CSCc1ccc(F)cc1)NCc1cccs1`?
FGF22 binding: -0.2; ERAP1 inh: 5.9; ERp5 block: 2.2; S100A4 MyoIIA: -4.7; PDI turbidity: -1.1

How did CCOn1c(=O)c(-c2ccc(C)cc2)[n+]([O-])c2ccccc21 do in these assays?
FGF22 binding: -0.2; ERAP1 inh: 5.7; ERp5 block: 1.0; S100A4 MyoIIA: 1.2; PDI turbidity: -13.8

What do the screens show for `CCC(=O)N1CC2(CN(C(=O)Nc3c(C)noc3C)C2)c2c([nH]c3cc(OC)ccc23)[C@H]1CO`?
FGF22 binding: 0.1; ERAP1 inh: -2.2; ERp5 block: 8.0; S100A4 MyoIIA: 6.2

Results for O=C(COc1cccc(Br)c1)N/N=C/C(=O)c1ccccc1 ?
FGF22 binding: 42.9*; ERAP1 inh: -0.5; ERp5 block: 1.2; S100A4 MyoIIA: -3.1; PDI turbidity: 1.5

How did Cc1cc(C)cc(-n2c(C)cc(/C=N/NC(=O)c3ccncc3)c2C)c1 do in these assays?
FGF22 binding: -0.3; ERAP1 inh: 0.3; ERp5 block: 2.2; S100A4 MyoIIA: -0.4; PDI turbidity: -5.7

What do the screens show for `CC1(C)Cc2c(sc(NC(=O)C3CC(Cl)=CCC3C(=O)O)c2C#N)CO1` (configuration not stated)?
FGF22 binding: 43.3*; ERAP1 inh: -10.4; ERp5 block: 4.0; S100A4 MyoIIA: -0.5; PDI turbidity: 1.9

Results for O=C1CCCc2c1cc(C(=O)Nc1ccc(Br)cn1)c(=O)n2-c1ccccc1 ?
PDI turbidity: -0.2

What do the screens show for `O=C(NCCOc1ccccc1)C1CCCCC1`?
FGF22 binding: 43.0*; ERAP1 inh: 4.1; ERp5 block: -2.5; S100A4 MyoIIA: 7.0; PDI turbidity: 0.3

Results for CCn1c2c(c(C)cc1=O)C(=O)CC(C)(C)C2 ?
PDI turbidity: 0.4

How did C[C@@H]1CN([C@H](C)CO)C(=O)c2cc(C#CC3CC3)cnc2O[C@@H]1CN(C)S(C)(=O)=O do in these assays?
FGF22 binding: -0.2; ERAP1 inh: 0.3; ERp5 block: 0.3; S100A4 MyoIIA: 117.5*

What do the screens show for `Cc1noc(C)c1NC(=O)N(C)C[C@H]1Oc2c(NS(=O)(=O)c3ccc(Cl)cc3)cccc2C(=O)N([C@@H](C)CO)C[C@@H]1C`?
FGF22 binding: -0.1; ERAP1 inh: -0.3; ERp5 block: 25.0*; S100A4 MyoIIA: 2.6

What do the screens show for `CCC(CNc1cc(OC)cc2cccnc12)NC1CCCCC1` (configuration not stated)?
FGF22 binding: 0.0; ERAP1 inh: 3.6; ERp5 block: 4.6; S100A4 MyoIIA: 139.9*; PDI turbidity: -2.2

Results for CCCN1CCN(C(=O)Cn2nc(CC)n3c(cc4sccc43)c2=O)CC1 ?
FGF22 binding: 43.6*; ERAP1 inh: -0.1; ERp5 block: -4.6; S100A4 MyoIIA: 6.8
